Experimental data: ChEMBL document CHEMBL1821629, “Nigerapyrones A-H, α-pyrone derivatives from the marine mangrove-derived endophytic fungus Aspergillus niger MA-132” (J Nat Prod, 2011)
Calls of active or inactive are those of the source. The rule behind the calls is not given here.

Tests used:
Alternaria brassicae = test: Antimicrobial activity against Alternaria brassicae by disc diffusion method; assay type: functional
Summary of the method: (§1)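 Disk diffusion assay run against a panel of two bacteria (Staphylococcus aureus, Escherichia coli) and four plant-pathogenic fungi (Alternaria brassicae, Fusarium oxysporum, Coniella diplodiella, Physalospora piricola). The positive control was chloramphenicol for the bacterial strains and amphotericin B for the fungal strains.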

Fusarium oxysporum = test: Antimicrobial activity against Fusarium oxysporum by disc diffusion method; assay type: functional, organism-based; summary of the method: as §1
[1] = test system: Botryosphaeria berengeriana; test: Antimicrobial activity against Physalospora pyricola by disc diffusion method; assay type: functional, organism-based; summary of the method: as §1
Escherichia coli = test: Antimicrobial activity against Escherichia coli by disc diffusion method; assay type: functional, organism-based; summary of the method: as §1
Coniella diplodiella = test: Antimicrobial activity against Coniella diplodiella by disc diffusion method; assay type: functional; summary of the method: as §1
Staphylococcus aureus = test: Antimicrobial activity against Staphylococcus aureus by disc diffusion method; assay type: functional, organism-based; summary of the method: as §1
A549 = test: Cytotoxicity against human A549 cells; assay type: functional, cell-based
NCI-H460 = test: Cytotoxicity against human NCI-H460 cells; assay type: functional, cell-based
HepG2 = test: Cytotoxicity against human HepG2 cells; assay type: functional, cell-based
DU-145 = test: Cytotoxicity against human DU145 cells; assay type: functional, cell-based
MDA-MB-231 = test: Cytotoxicity against human MDA-MB-231 cells; assay type: functional, cell-based
MCF7 = test: Cytotoxicity against human MCF7 cells; assay type: functional, cell-based
SW1990 = test: Cytotoxicity against human SW1990 cells; assay type: functional, cell-based

COc1cc(-c2cc(C)cc(C)c2-c2ccccc2)oc(=O)c1
inhibition (Alternaria brassicae): Active | inhibition (Fusarium oxysporum): Active | inhibition [1]: Active | inhibition (Escherichia coli): Active | inhibition (Coniella diplodiella): Active | inhibition (Staphylococcus aureus): Active

COc1cc(/C=C/C(C)=C/C(C)=C/c2ccccc2)oc(=O)c1
inhibition (Alternaria brassicae): Active | inhibition (Fusarium oxysporum): Active | inhibition [1]: Active | inhibition (Escherichia coli): Active | inhibition (Coniella diplodiella): Active | inhibition (Staphylococcus aureus): Active

COc1cc(/C=C/C(C)=C/C(C)=C\c2ccccc2)oc(=O)c1
inhibition (Alternaria brassicae): Active | inhibition (Fusarium oxysporum): Active | inhibition [1]: Active | inhibition (Escherichia coli): Active | inhibition (Coniella diplodiella): Active | inhibition (Staphylococcus aureus): Active

COc1cc(/C=C/C(C)=C/C(C)=O)oc(=O)c1
inhibition (Alternaria brassicae): Active | inhibition (Fusarium oxysporum): Active | inhibition [1]: Active | inhibition (Escherichia coli): Active | inhibition (Coniella diplodiella): Active | inhibition (Staphylococcus aureus): Active

COc1cc(/C=C/C(C)=C\C(C)=C\c2ccccc2)oc(=O)c1
inhibition (Alternaria brassicae): Active | inhibition (Fusarium oxysporum): Active | inhibition [1]: Active | inhibition (Escherichia coli): Active | inhibition (Coniella diplodiella): Active | inhibition (Staphylococcus aureus): Active

COc1cc(\C=C/C(C)=C/C(C)=C/c2ccccc2)oc(=O)c1
inhibition (Alternaria brassicae): Active | inhibition (Fusarium oxysporum): Active | inhibition [1]: Active | inhibition (Escherichia coli): Active | inhibition (Coniella diplodiella): Active | inhibition (Staphylococcus aureus): Active

COc1cc(/C=C/C(C)=C/C(C)=C/c2ccccc2)oc(=O)c1C [ASNIPYRONE A]
inhibition (Alternaria brassicae): Active | IC50 (A549): 62 µM | inhibition (Fusarium oxysporum): Active | inhibition [1]: Active | inhibition (Escherichia coli): Active | inhibition (Coniella diplodiella): Active | inhibition (Staphylococcus aureus): Active

O=c1[nH]cc(F)c(=O)[nH]1 [FLUOROURACIL]
IC50 (NCI-H460): 8.5 µM | IC50 (HepG2): 109 µM | IC50 (A549): 52 µM | IC50 (DU-145): 3.3 µM | IC50 (MDA-MB-231): 59 µM | IC50 (MCF7): 31 µM

COc1cc(-c2cc(C)cc(C)c2-c2ccccc2)oc(=O)c1C [NIGERAPYRONE B]
IC50 (HepG2): 62 µM | inhibition (Alternaria brassicae): Active | inhibition (Fusarium oxysporum): Active | inhibition [1]: Active | inhibition (Escherichia coli): Active | inhibition (Coniella diplodiella): Active | inhibition (Staphylococcus aureus): Active

COc1cc(/C=C/C(C)=C/C(C)=O)oc(=O)c1C [NIGERAPYRONE D]
IC50 (HepG2): 81 µM | inhibition (Alternaria brassicae): Active | IC50 (A549): 81 µM | inhibition (Fusarium oxysporum): Active | inhibition [1]: Active | inhibition (Escherichia coli): Active | inhibition (Coniella diplodiella): Active | IC50 (MCF7): 121 µM | inhibition (Staphylococcus aureus): Active

COc1cc(/C=C/C(C)=O)oc(=O)c1C [NIGERAPYRONE E]
IC50 (NCI-H460): 43 µM | IC50 (HepG2): 86 µM | inhibition (Alternaria brassicae): Active | IC50 (A549): 43 µM | inhibition (Fusarium oxysporum): Active | IC50 (DU-145): 86 µM | inhibition [1]: Active | inhibition (Escherichia coli): Active | inhibition (Coniella diplodiella): Active | IC50 (MDA-MB-231): 48 µM | IC50 (MCF7): 105 µM | inhibition (Staphylococcus aureus): Active | IC50 (SW1990): 38 µM
